Screening results deposited in PubChem BioAssay by several laboratories.
Hits are enriched below; roughly 4.8% of the tested compounds scored in any of these assays.
Beta apoptosis – inhibitors of cytokine-induced beta cell apoptosis, primary screen, luminescence | INS-1E cytokine-induced death, ATP luminescence, 48 h; percent of positive-control rescue, neutral wells zero | protection from apoptosis, % (no concentration beside the values) | hit rate 0.8% among 300,000;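 active means Every replicate reaches about 75%, or at least half do and their mean reaches it too, limit read from the data; inconclusive means At least half of replicates reach the limit but their mean does not; inactive means Under half of replicates reach the limit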;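 further: 0% = cytokine-treated negative control wells and 100% = positive control rescue; higher means more ATP so stronger rescue from cytokine killing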
T cruzi repl – inhibitors of intracellular T. cruzi growth, primary screen, luminescence, NIH3T3 host cells; T. cruzi beta-gal in NIH3T3, 90 h; inhibition, % (test concentration not listed); hit rate 1.4% among 300,000; AID 1885, 2009;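 active means mean inhibition across valid replicates above about 55%, limit read from the data; inconclusive means mean below that limit but half or more replicates reach it; inactive means mean below it, under half of replicates reach it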;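 further: signal also drops with host cell toxicity which is not excluded here; 0% = plate median of DMSO wells and 100% = zero luminescence signal; higher percent means less beta-gal luminescence so fewer parasites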
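System: Mouse NIH/3T3 fibroblasts infected with β-gal-expressing T. cruzi Tulahuen C4 | Quantity: NIH/3T3 cells, 5,000 per well | Reagent: 5000 reporter trypomastigotes per well | Dosing: Compound pinned at 50 nL/well, DMSO | Schedule: 3 h host attachment, then at least 90 h co-culture | Detection: GalScreen luminescence, 60 min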
CSC inhib – cancer stem cell viability inhibitors, primary screen, luminescence; cancer stem cell-like cells viability; inhibition, % at 7.5 µM; hit rate 1.1% among 300,000; AID 2717, 2010; in the data active means inhibition above about 75%; inconclusive means no clear call, values can overlap the other calls; tested in HMLE shEcad cells
SUMO Mot1 rescue – yeast Mot1-301 growth rescue at high temperature, primary screen, SUMOylation pathway inhibitor project, S. cerevisiae, ATP luminescence, 38.5C; S. cerevisiae Mot1-301 growth rescue; percent above DMSO median, 100 means doubled; growth rescue, % at 18.8 µM; hit rate 1% among 320,000; AID 2716, 2010;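 active means every valid replicate shows activation above 250% relative to neutral control wells; inactive means the rest, any valid replicate at or below 250%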;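 further: OY570 slx delta 5 strain wells were the positive control but not used for scaling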
WT yeast gro inh – growth inhibition of WT strain, primary screen, mitochondrial fusion inhibitor project, WT and mutant strains, chemical genetic | inhibition, % at 10 µM | mitochondrial fusion phenotypic screen | hit rate 2.1% among 190,000; in the data active means inhibition above about 58%; tested in S. cerevisiae
Efflux pump mplx – inhibitors of Candida efflux pumps in yeast, primary screen, S. cerevisiae, Nile Red, multiplex; S. cerevisiae Candida pump triplex; inhibition, % at 10 µM; hit rate 0.44% among 330,000; AID 485275, 2010;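 active means plate passing quality check with inhibition over a set limit, or well fluorescence over plate mean plus 4 SD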;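 further: Nile Red retained in pooled yeast measured as flow cytometry median fluorescence; 0% = buffer negative control and 100% = Enniatin B positive control; higher means more Nile Red kept so more efflux inhibition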
An asterisk follows results filed as active; ? = inconclusive; . = no result shown; + = active, no number.

SMILES | Beta apoptosis | T cruzi repl | CSC inhib | SUMO Mot1 rescue | WT yeast gro inh | Efflux pump mplx
CCc1ccc(S(=O)(=O)NCc2csc(C)n2)cc1 | -3 | -7 | -6 | -3 | . | 1
CC(C)(C)C(=O)Cn1c(=N)n(Cc2ccccc2Cl)c2ccccc21 | 28 | 57* | . | -18 | 14 | 0
COc1ccc(OC)c(NC(=O)CN(C)CC(=O)Nc2ccccc2Br)c1 | -10 | 10 | 16 | -5 | -3 | 0
Cc1cccc(/C(N)=N/OC(=O)c2ccco2)c1 | 5 | -17 | -7 | 4 | -5 | 0
COc1ccc(NS(=O)(=O)c2ccc3c(c2)Cc2ccccc2-3)cn1 | 3 | -16 | 15 | -26 | 60* | 0
O=C(Nc1nc(-c2cc(Cl)sc2Cl)cs1)c1cccs1 | 15 | 16 | 112* | -18 | 74* | 0
COc1ccc(/C=N/N2CCN(Cc3ccccc3)CC2)cc1 | ? | 9 | -11 | 0 | . | 0
Cc1cccc(S(=O)(=O)c2c(N)n(/N=C/c3ccco3)c3nc4ccccc4nc23)c1 | 5 | 57* | 34 | 4 | 3 | 0
O=S(=O)(NCc1ccccc1)NCc1cccc(C(F)(F)F)c1 | -9 | -2 | -8 | 3 | -9 | 0
Cc1ccc(SCc2nc3ccccc3[nH]2)cc1 | -3 | -12 | -1 | -6 | 26 | 0
Cc1cc(=O)n2nc(N3CCCC(C(=O)NCc4cccc(Br)c4)C3)sc2n1 (configuration not stated) | 0 | 11 | -5 | 2 | . | 0
Clc1cccc(C[n+]2cc(-c3ccccc3)n3c2CCC3)c1 | -3 | 64* | 7 | 3 | -14 | 0
Cc1c(C(=O)Nc2cccc(Cl)c2)c2ccccn2c1CCc1ccncc1 | . | 56* | . | . | 18 | .
Cc1ccc(/C=C/c2ccc(=O)n(Cc3ccccc3Cl)n2)cc1 | 1 | 28 | 24 | -6 | 62* | 0
CCN(CC)C(=O)Cn1ccc(NC(C)=O)nc1=O | -1 | 7 | -1 | -3 | . | 0
COc1ccc(C(=O)NC(CCSC)C(=O)N2CCCCCC2)cc1 (configuration not stated) | -3 | 2 | . | 0 | . | 0
CCOC(=O)C1=C(CNCCc2ccc(Cl)cc2)NC(=O)NC1c1ccc2c(c1)OCO2 (configuration not stated) | -3 | 57* | . | -25 | 55 | 0
CCOc1cc(/C=C\c2nc(O)c([N+](=O)[O-])c(=O)[nH]2)ccc1OC(C)C | -2 | 4 | -13 | 227 | . | 0
CCCCn1c(N)c(N(CCOC)C(=O)CCCc2nc3ccccc3c(=O)[nH]2)c(=O)[nH]c1=O | -4 | -11 | 9 | 11 | . | 0
CN(C)CCNC=C(C(=O)Nc1ccc(Cl)cc1Cl)C(=O)Nc1ccc(Cl)cc1Cl | 9 | 29 | 78* | 63 | 98* | 0
Cc1cc(Cl)c2oc(C(=O)N3CCN(c4ccncc4)CC3)c(C)c2c1 | 48 | 61* | 83* | 450* | . | 0
N#Cc1c(-c2ccccc2)c(-c2ccccc2)nn(CC(=O)NNC(=O)Nc2ccc(Cl)c(Cl)c2)c1=O | 7 | 2 | 105* | . | -4 | 0
O=C1CCCC2=C1C(Cc1ccccc1)C1=C(CCCC1=O)O2 | 5 | 9 | . | 38 | 3 | 0
Cc1c(NC(C)C)c(=O)n(-c2ccccc2)n1C | 3 | . | -9 | 14 | . | 0
CCN(C(=O)COC(=O)c1ccc(F)c(S(=O)(=O)N2CCOCC2)c1)C1CCS(=O)(=O)C1 (configuration not stated) | -9 | -10 | -13 | 59 | . | 0
SMILES | Beta apoptosis | T cruzi repl | CSC inhib | SUMO Mot1 rescue | WT yeast gro inh | Efflux pump mplx
O=C(Nc1ccc2c(c1)OCCO2)c1cccc2nc3ccccc3nc12 | 46 | 65* | 83* | -18 | 12 | 0
CCN(CC)c1ccc(-c2nn3c(-c4ccccc4OC)nnc3s2)cc1 | 57 | 42 | 93* | 2 | 34 | 0
COc1cc2c(cc1OC)C(C1C(=O)CC(C)(C)CC1=O)N(C(=O)CCl)CC2 (configuration not stated) | 2 | -13 | 4 | 99 | -15 | 0
CCNc1ccc(S(=O)(=O)N(C)C)cc1NCC(=O)Nc1ccc(F)c(Cl)c1 | 30 | -6 | -3 | 419 | -1 | -8
CCOc1cc(CNS(=O)(=O)c2ccc3c(c2)CC(=O)N3C)cc(OCC)c1OCC | -10 | 4 | 3 | 192 | . | 0
O=C(OCn1ncc(Br)c(Br)c1=O)c1ccc(F)cc1 | 100* | 51 | -43 | 317 | 87* | 0
COc1ccc(OCC(=O)Nc2ccc(N3CCN(C(=O)c4ccco4)CC3)cc2)cc1 | 1 | -3 | -10 | -4 | 11 | 0
CN1CCN(CCOc2ccc(-c3ccccc3)cc2)CC1 | 4 | 43 | 54 | 1 | . | 1
Cc1ccc(C(=O)c2c(NC(=O)c3cccnc3)sc3c2CCCC3)cc1 | -8 | 18 | -12 | 31 | 61* | 0
O=c1c(Cc2c(F)cccc2Cl)c(O)ccn1C1CC1 | -5 | 2 | -2 | 3 | -1 | 0
COc1cccc(/C=N/NC(=O)c2ccc3nc[nH]c3c2)c1O | 3 | 9 | 30 | 53 | . | 0
CS(=O)(=O)c1sc2nc(-c3cccs3)cc(-c3ccccc3)c2c1N | 2 | . | 99* | 11 | -25 | 0
Cc1nc(NC(=O)C2CC2)sc1C(=O)Nc1cccc(Cl)c1 | 6 | -18 | 34 | 19 | . | 0
O=C(Nc1ccc(S(=O)(=O)N2CCCCC2)cc1)c1ccc(CN2CCc3ccccc3C2)cc1 | 107* | 50 | 41 | 4 | 1 | 0
CCOc1ccc(/C=N/NC(=O)COc2ccccc2-c2ccccc2)cc1 | 3 | 19 | 78* | -3 | 21 | 0
COc1ccc(CNCCC(c2ccc(OC(C)C)cc2)c2ccccc2OC)cc1 (configuration not stated) | ? | 21 | 103* | -20 | . | 0
Oc1ccc(C[C@@H]2CNC(=S)N2CCc2cc(C(F)(F)F)cc(C(F)(F)F)c2)cc1 | 0 | 16 | 4 | -3 | . | 0
CC(=O)SCC(Cc1ccccc1)C(=O)NCC(=O)OCc1ccccc1 (configuration not stated) | . | -22 | 10 | 6 | 14 | 0
